Measured values from different studies.
MET: Hepatocyte growth factor receptor (MET, Homo sapiens, UniProt P08581)
MET Y1235D: Hepatocyte growth factor receptor (MET, Homo sapiens, UniProt P08581, Y1235D)

SMILES | target | test | conditions | measurement | value
Cc1ccc(NC(=O)c2ccnc(C(F)(F)F)c2)cc1-c1cc(OCCO)nc(N2CCOCC2)c1 | MET | binding | 1 µM | remaining binding | 100%
C#Cc1cnc(Nc2ccnc(CO)c2)nc1Nc1ccccc1S(C)(=O)=NC#N (centres unmarked) | MET | cell-free assay | 1 µM | remaining signal | 83%
C[C@H]1CC[C@H](n2c3cnccc3c3cnc(Nc4ccc5c(n4)CCN(C(=O)CO)C5)nc32)CC1 | MET Y1235D | cell-free assay | 1 µM | remaining signal | 100%
COc1ccc2oc(-c3ccc4nc(N)oc4c3)c/c(=N\c3ccccc3NC(=O)CCN)c2c1 | MET | binding | 1 µM | remaining binding | 106%
CCCCC(=O)Nc1ccc(-c2ccc3ncn(CCC)c(=O)c3c2)cn1 | MET | binding, competition with immobilised ligand | 0.5 µM | remaining binding | 96%
Cc1cc(O)c(-c2ccc([C@@H](C)CN(C)C)cc2)c2c1[nH]c(=O)c1sccc12 | MET | cell-free assay, inhibitor | 0.1 µM | inhibition | -0.782%
N#Cc1ccc(NC(=O)Nc2ccccc2)cc1 | MET | cell-free assay, competition with immobilised ligand | 25 µM | remaining binding | 100%
CN1CCN(C(=O)c2ccc(NC(=O)Nc3ccc(N(C)c4ccnc(Nc5ccc(CS(C)(=O)=O)cc5)n4)cc3)cc2)CC1 | MET Y1235D | binding | 1 µM | remaining binding | 4.4%
CC(C)S(=O)(=O)c1ccc2nccc(Nc3ccc4sc(C5CCCC5)nc4c3)c2c1 | MET | enzyme activity, inhibitor | 1 µM | activity vs control | 119%
O=C1C=C(Nc2ccc(OCc3cn(Cc4ccccc4)nn3)cc2)C(=O)c2ccccc21 | MET | enzyme activity, inhibitor, radiometric | 10 µM | inhibition | 18%
CC#CC(=O)N1CCC[C@H]1c1nc(-c2ccc(C(=O)Nc3ccccn3)cc2)c2c(N)nccn12 | MET | enzyme activity, inhibitor | 1 µM | inhibition | 17%
COc1ccc2[nH]c3c4[nH]c5ccc(OC)cc5c4c4c(c3c2c1)C(=O)NC4=O | Hepatocyte growth factor receptor (MET, Homo sapiens, UniProt P08581, M1250T) | binding | 1 µM | remaining binding | 88%
C=CC(=O)N1CCC([C@@H]2CCNc3c(C(N)=O)c(-c4ccc(Oc5ccccc5)cc4)nn32)CC1 | MET | cell-free assay | 1 µM | inhibition | 7%
C1=C/COCc2cc(ccc2OCCN2CCCC2)Nc2nccc(n2)-c2cccc(c2)COC/1 | MET Y1235D | binding | 0.1 µM | remaining binding | 100%
